In assay [1] the target is Histone deacetylase 4 (Homo sapiens) (UniProt P56524). The experiment in a line: Inhibition of HDAC4 (unknown origin).
The target of assay [2] is T1, Histone deacetylase 7 (Homo sapiens) (UniProt Q8WUI4).
T1 sequence (whole entry): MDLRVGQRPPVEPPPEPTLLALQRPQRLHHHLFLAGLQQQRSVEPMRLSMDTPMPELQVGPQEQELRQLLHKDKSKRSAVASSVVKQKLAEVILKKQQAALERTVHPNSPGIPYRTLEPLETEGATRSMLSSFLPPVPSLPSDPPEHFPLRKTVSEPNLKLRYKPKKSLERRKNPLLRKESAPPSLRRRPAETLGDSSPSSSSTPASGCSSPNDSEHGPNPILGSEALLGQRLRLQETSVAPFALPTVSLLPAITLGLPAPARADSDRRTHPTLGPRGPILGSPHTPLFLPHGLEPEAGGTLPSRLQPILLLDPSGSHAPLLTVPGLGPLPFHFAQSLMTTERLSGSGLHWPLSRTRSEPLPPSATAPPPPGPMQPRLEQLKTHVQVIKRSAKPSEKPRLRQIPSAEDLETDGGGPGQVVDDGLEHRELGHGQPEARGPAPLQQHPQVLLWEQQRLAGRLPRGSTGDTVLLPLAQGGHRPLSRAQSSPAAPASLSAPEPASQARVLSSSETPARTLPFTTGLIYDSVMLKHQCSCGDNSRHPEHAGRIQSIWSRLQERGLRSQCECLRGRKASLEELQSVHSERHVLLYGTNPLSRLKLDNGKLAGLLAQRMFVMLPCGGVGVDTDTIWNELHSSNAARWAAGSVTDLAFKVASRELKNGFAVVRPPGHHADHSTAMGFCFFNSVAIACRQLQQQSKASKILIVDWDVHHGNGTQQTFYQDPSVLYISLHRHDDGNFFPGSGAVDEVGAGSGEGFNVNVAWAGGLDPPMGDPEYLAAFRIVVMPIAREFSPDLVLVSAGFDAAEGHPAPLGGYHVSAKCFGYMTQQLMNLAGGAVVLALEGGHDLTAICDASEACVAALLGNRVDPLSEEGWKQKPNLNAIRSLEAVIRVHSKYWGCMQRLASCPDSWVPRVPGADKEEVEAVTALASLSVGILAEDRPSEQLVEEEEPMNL
The assay can be described thus: Inhibition of HDAC7 (unknown origin).

The target of assay [3] is Histone deacetylase 5 (Homo sapiens) (UniProt Q9UQL6). The assay can be described thus: Inhibition of HDAC5 (unknown origin).
Sequence of Histone deacetylase 5 (Homo sapiens) (Q9UQL6 whole entry): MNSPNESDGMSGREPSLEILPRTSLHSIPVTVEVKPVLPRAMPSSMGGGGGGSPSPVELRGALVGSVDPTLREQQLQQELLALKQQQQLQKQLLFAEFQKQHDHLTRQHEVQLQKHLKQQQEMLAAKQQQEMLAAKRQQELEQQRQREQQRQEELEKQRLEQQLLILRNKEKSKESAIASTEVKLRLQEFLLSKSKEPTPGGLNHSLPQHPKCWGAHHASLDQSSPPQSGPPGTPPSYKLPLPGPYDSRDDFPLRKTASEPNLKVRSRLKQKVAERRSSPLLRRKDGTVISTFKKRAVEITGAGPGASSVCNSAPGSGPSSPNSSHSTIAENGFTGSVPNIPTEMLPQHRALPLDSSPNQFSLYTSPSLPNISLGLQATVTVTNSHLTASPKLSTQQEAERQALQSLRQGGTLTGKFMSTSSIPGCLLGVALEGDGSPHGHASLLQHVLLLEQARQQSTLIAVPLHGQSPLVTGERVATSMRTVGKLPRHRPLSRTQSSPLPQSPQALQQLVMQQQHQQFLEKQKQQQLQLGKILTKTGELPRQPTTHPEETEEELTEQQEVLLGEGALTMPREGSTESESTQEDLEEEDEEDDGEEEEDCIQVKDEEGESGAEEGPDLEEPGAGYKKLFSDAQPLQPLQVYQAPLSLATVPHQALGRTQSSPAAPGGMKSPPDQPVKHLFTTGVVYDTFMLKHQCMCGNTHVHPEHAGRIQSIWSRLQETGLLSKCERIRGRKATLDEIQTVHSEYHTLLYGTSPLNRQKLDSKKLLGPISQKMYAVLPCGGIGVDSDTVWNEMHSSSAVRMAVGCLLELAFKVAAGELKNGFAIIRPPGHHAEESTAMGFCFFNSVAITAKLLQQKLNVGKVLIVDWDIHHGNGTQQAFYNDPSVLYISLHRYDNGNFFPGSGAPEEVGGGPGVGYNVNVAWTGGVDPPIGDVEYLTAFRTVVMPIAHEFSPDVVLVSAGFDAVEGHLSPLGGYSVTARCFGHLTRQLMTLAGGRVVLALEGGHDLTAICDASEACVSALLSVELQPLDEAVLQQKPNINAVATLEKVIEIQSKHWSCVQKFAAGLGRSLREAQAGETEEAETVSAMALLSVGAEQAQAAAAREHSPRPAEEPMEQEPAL
The target of assay [4] is T2, NAD-dependent protein deacetylase sirtuin-2 (Homo sapiens) (UniProt Q8IXJ6).
T2 sequence (whole entry): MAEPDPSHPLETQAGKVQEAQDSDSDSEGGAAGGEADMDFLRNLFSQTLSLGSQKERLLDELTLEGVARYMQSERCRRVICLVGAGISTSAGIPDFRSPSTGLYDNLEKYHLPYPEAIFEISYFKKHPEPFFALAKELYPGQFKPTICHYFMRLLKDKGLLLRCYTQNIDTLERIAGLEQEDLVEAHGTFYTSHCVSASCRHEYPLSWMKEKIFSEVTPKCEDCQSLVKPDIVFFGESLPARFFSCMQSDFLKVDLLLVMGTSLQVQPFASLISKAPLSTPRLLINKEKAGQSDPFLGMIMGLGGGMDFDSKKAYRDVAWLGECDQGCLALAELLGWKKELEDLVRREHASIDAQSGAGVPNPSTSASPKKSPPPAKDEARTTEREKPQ
The assay can be described thus: Inhibition of His-tagged human recombinant SIRT2 expressed in Escherichia coli at 20 uM using Cbz-Lys(Ac)-AMC as substrate by fluorescence assay. Summed up: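 Fluorescence deacetylase assay with in-house Cbz-Lys(Ac)-AMC substrate. Values are means of three experiments on racemic material. Single-point lines were tested at 20 µM, and less than 20% inhibition was scored as no inhibition.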

Assay [5] has as its target T3, NAD-dependent protein deacetylase sirtuin-1 (Homo sapiens, UniProt Q96EB6).
T3 sequence (Q96EB6 whole entry): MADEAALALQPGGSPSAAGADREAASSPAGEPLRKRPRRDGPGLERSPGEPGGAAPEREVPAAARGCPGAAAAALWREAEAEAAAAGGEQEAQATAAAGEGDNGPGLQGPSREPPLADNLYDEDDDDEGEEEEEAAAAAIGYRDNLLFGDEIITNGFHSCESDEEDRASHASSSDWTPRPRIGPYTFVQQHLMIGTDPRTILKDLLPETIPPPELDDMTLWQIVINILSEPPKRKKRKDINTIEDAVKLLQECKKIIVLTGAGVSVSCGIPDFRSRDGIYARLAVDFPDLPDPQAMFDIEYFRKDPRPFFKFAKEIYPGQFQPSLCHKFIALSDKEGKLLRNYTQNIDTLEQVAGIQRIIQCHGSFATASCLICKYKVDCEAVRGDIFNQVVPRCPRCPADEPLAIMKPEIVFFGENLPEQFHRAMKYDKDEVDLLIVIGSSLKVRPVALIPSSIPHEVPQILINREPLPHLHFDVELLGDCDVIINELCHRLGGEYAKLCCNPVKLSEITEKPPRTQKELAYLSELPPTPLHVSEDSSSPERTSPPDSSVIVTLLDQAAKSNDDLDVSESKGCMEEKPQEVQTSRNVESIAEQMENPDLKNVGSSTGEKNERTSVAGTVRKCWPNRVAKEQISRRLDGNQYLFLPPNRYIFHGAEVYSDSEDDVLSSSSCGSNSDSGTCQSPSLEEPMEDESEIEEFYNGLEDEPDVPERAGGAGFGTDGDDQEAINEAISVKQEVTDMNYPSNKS
The assay can be described thus: Inhibition of His-tagged human recombinant SIRT1 expressed in Escherichia coli using Cbz-Lys(Ac)-AMC as substrate by fluorescence assay.

One may read the inhibition as the share of the control response that was lost under treatment. As a reminder, the IC50 is the concentration that inhibits the measured activity by half.

Activity calls are given as the source filed them. No cut-off for these calls is given here. Bounds are passed on as bounds.

Sequence of Histone deacetylase 4 (Homo sapiens) (P56524 whole entry): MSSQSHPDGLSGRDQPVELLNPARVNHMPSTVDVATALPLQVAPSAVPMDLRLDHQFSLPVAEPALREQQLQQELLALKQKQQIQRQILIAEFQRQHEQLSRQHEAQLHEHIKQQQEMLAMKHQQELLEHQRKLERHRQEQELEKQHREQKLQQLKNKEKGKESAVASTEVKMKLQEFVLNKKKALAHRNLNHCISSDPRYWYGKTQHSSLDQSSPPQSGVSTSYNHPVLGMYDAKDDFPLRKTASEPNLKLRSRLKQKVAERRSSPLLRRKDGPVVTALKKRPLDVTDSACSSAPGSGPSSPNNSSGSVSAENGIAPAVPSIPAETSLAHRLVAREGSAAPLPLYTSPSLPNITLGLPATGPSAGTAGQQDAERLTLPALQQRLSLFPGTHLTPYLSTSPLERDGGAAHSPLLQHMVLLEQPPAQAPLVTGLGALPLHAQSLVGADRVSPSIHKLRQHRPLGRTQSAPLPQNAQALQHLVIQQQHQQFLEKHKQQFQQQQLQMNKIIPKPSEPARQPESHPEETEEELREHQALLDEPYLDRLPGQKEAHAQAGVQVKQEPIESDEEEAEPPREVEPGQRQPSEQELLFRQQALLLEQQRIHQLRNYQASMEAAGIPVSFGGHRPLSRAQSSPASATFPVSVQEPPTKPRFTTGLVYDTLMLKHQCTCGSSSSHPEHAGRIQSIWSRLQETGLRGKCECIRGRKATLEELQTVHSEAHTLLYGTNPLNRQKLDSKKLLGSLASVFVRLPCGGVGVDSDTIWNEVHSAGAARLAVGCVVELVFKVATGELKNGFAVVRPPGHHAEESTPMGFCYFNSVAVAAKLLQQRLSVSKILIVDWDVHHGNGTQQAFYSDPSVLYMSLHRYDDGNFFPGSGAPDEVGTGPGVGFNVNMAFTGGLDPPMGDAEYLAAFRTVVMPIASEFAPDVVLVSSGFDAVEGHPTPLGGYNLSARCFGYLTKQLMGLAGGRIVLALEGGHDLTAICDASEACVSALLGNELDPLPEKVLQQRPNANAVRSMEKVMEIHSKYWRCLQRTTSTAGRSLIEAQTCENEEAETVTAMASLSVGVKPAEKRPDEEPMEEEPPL

As for `NC(=O)C1CCCc2c(-c3ccc(C(F)(F)F)cc3)n[nH]c21` (racemic), the inhibition entry in assay [1], in assay [2] and in assay [3] was “inactive” throughout. For the same molecule, in assay [4], the inhibition was < 20%.

On to `Cn1c(-c2n[nH]c3c2CC(C)(C)CC3C(N)=O)cc2ccccc21` (racemic), for which the inhibition entry in assay [1], in assay [2] and in assay [3] was “inactive” throughout. For the same molecule, the inhibition in assay [4] was < 20%.

`COc1ccc(-c2n[nH]c3c2CCCC3C(N)=O)cc1` (racemic): the inhibition entry in assay [1], in assay [2] and in assay [3] was “inactive” throughout. In addition, the inhibition in assay [4] was < 20%.

On to `CC1(C)CCC(C(N)=O)c2[nH]nc(-c3ccc(Cl)cc3)c21` (racemic), for which the inhibition result in assay [1], in assay [2] and in assay [3] was “inactive” throughout. The inhibition in assay [4] was < 20%.

`NC(=O)C1CCCCCc2c(-c3ccc(Cl)cc3)n[nH]c21` (racemic): the inhibition result in assay [1], in assay [2] and in assay [3] was “inactive” each time. The inhibition in assay [4] was 22%.

Turning to `NC(=O)C1CCCc2c(-c3ccc(Cl)c(F)c3)n[nH]c21` (racemic), the IC50 in assay [5] came to 2600 nM. Further, the inhibition result in assay [1], in assay [2] and in assay [3] was “inactive” throughout. For the same molecule, the inhibition in assay [4] came out at 44%.

Take `CCOC(=O)C1CCCc2c(-c3ccc(Cl)c(F)c3)n[nH]c21` (racemic): the inhibition result in assay [1], in assay [2] and in assay [3] was “inactive” in each case. Besides, in assay [4], the inhibition was < 20%.

`NC(=O)C1CCCc2c(-c3ccccc3Cl)n[nH]c21` (racemic): the inhibition result in assay [1], in assay [2] and in assay [3] was “inactive” each time. Besides, the inhibition in assay [4] turned out to be 11%.

For `CC1(C)Cc2c(-c3ccc(Br)cc3)n[nH]c2C(C(N)=O)C1` (racemic), the inhibition result in assay [1], in assay [2] and in assay [3] was “inactive” in each case. The inhibition in assay [4] was 42%.

For `NC(=O)C1CCCc2c(-c3cccs3)n[nH]c21` (racemic), the inhibition result in assay [1], in assay [2] and in assay [3] was “inactive” throughout. Besides, the inhibition in assay [4] was < 20%.

As to `NC(=O)C1CCCc2c(-c3csc4ccccc34)n[nH]c21` (racemic), the inhibition result in assay [1], in assay [2] and in assay [3] was “inactive” in each case. The inhibition in assay [4] worked out at 44%.

Take `CC1(C)Cc2c(-c3cc4ccccc4s3)n[nH]c2C(C(N)=O)C1` (racemic): the inhibition result in assay [1], in assay [2] and in assay [3] was “inactive” each time. In addition, the inhibition in assay [4] is 67%.

`NC(=O)C1CC2(Cc3c(-c4ccc(Cl)cc4)n[nH]c31)OCCO2` (racemic): the inhibition result in assay [1], in assay [2] and in assay [3] was “inactive” throughout. Further, in assay [4], the inhibition was < 20%.

As to `NC(=O)C1CCCc2c(-c3cc4ccccc4[nH]3)n[nH]c21` (racemic), the inhibition entry in assay [1], in assay [2] and in assay [3] was “inactive” each time. Further, in assay [4], the inhibition came to 43%.

As for `NC(=O)C1CCCc2c(-c3cc4cc(Br)ccc4s3)n[nH]c21` (racemic), the inhibition entry in assay [1], in assay [2] and in assay [3] was “inactive” each time. Moreover, the inhibition in assay [4] is 33%.

Consider `NC(=O)C1CCCc2c(-c3ccc(F)cc3)n[nH]c21` (racemic), for which the inhibition entry in assay [1], in assay [2] and in assay [3] was “inactive” each time. Also, in assay [4], the inhibition was < 20%.

For `CNC(=O)C1CCCc2c(-c3ccc(Cl)cc3)n[nH]c21` (racemic), the inhibition entry in assay [1], in assay [2] and in assay [3] was “inactive” each time. Also, in assay [4], the inhibition was < 20%.

As to `Cn1c(-c2n[nH]c3c2CCCC3C(N)=O)cc2cc(Cl)ccc21` (racemic), the inhibition result in assay [1], in assay [2] and in assay [3] was “inactive” in each case. Moreover, in assay [4], the inhibition was determined as 51%.

For `CC1(C)Cc2c(-c3ccc(Cl)c(Cl)c3)n[nH]c2C(C(N)=O)C1` (racemic), the inhibition entry in assay [1], in assay [2] and in assay [3] was “inactive” each time. Also, the inhibition in assay [4] worked out at 28%.

As to `NC(=O)C1CCCc2c(-c3cccc(Cl)c3)n[nH]c21` (racemic), the inhibition entry in assay [1], in assay [2] and in assay [3] was “inactive” in each case. The inhibition in assay [4] was < 20%.

Consider `NC(=O)C1CCCc2c(-c3ccccc3)n[nH]c21` (racemic), for which the inhibition result in assay [1], in assay [2] and in assay [3] was “inactive” throughout. For the same molecule, the inhibition in assay [4] is < 20%.

Regarding `NC(=O)C1CC(c2ccccc2)Cc2c(-c3ccc(Cl)cc3)n[nH]c21` (mixture of isomers), the inhibition result in assay [1], in assay [2] and in assay [3] was “inactive” throughout. The inhibition in assay [4] worked out at 62%.

Take `NC(=O)C1CCCc2c(-c3ccc(Cl)cc3Cl)n[nH]c21` (racemic): the inhibition entry in assay [1], in assay [2] and in assay [3] was “inactive” in each case. Besides, in assay [4], the inhibition was < 20%.

As for `NC(=O)C1Cc2ccccc2Cc2c(-c3ccc(Cl)cc3)n[nH]c21` (racemic), the inhibition result in assay [1], in assay [2] and in assay [3] was “inactive” throughout. For the same molecule, the inhibition in assay [4] was found to be 50%.

Turning to `Cn1cc(-c2n[nH]c3c2CCCC3C(N)=O)c2ccccc21` (racemic), the inhibition result in assay [1], in assay [2] and in assay [3] was “inactive” each time. Also, in assay [4], the inhibition is < 20%.
